For orientation: half-life means how long it takes for the measured level to halve. The inhibition is the share of the control response that was lost under treatment.

The nature of series [1]: Toxicity in AB zebrafish embryo assessed as percentage of embryos alive at 5 to 10 uM measured at 120 hrs post fertilization by dissecting light microscopic analysis relative to DMF. The conditions noted are these: read-out: Activity. The series is classed as organism-based, Danio rerio. The method in brief:
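Wild-type AB zebrafish embryos, collected within 1 h of lights-on and washed in E3 medium, were exposed one embryo per well in 200 μL test solution, with plates sealed against evaporation. There were 100 embryos per group, split into three replicate groups. Mortality was recorded at 24–168 hpf. DMF vehicle (1:1000) served as control. Results are mean ± SD of three replicates.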

The species entered for series [2] is Danio rerio. The series is described as follows: Toxicity in AB zebrafish embryo assessed as embryonic spontaneous movement frequencies per minute at 1 to 20 uM measured at 24 hrs post fertilization by stereoscopic dissecting light microscopic analysis (reference value: 15 /min). Format: organism-based. The conditions noted are these: in vivo. The method, boiled down:
(§1)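 AB embryos exposed from 4 to 24 hpf to compound (0.5–20 μM) or DMF vehicle (1:1000); ten embryos per group chosen randomly; spontaneous movement recorded under stereoscopic dissecting microscope, frequency per min counted at 24 hpf; three independent experiments, mean ± SD.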

The species named for series [3] is Danio rerio. The series is described as follows: Toxicity in AB zebrafish embryo assessed as increase in embryo malformation measured at 96 hrs post fertilization by stereoscopic dissecting light microscopic analysis. Format: organism-based. Particulars: in vivo. The method, boiled down:
(§2)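 AB embryos exposed from 4 hpf through 96 hpf to compound or DMF vehicle (1:1000); malformations scored at 96 hpf under stereoscopic dissecting microscope; 100 embryos per group in three replicates; three independent experiments, mean ± SD.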

The species entered for series [4] is Danio rerio. Kind of series: Toxicity in AB zebrafish embryo assessed as vitelline cyst at 0.5 uM measured at 96 hrs post fertilization by stereoscopic dissecting light microscopic analysis. Format: organism-based. The conditions noted are these: in vivo. The method in brief:
as §2

The species entered for series [5] is Danio rerio. The series is described as follows: Toxicity in AB zebrafish embryo assessed as bent spine at 0.5 uM measured at 96 hrs post fertilization by stereoscopic dissecting light microscopic analysis. Particulars: in vivo. The series is classed as organism-based. The method, boiled down:
as §2

The nature of series [6]: (§3) Cytotoxicity against mouse RAW264.7 cells assessed as cell viability at 10 to 100 uM treated for 24 hrs in absence of LPS by MTT assay. Format: cell-based. The conditions noted are these: RAW264.7 cells, read-out: Activity. The method in brief:
(§4)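 Macrophages in high-glucose DMEM + 10% heat-inactivated FBS, 2 mM glutamine, 37 °C, 5% CO2; exposed 24 h to 10, 50, 100 μM with or without LPS 1 μg/mL; MTT added 4 h, formazan dissolved in DMSO, A570, expressed as % of control; four independent experiments.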
A general note: Tetrazolium dyes change colour on reduction, which living cells bring about.

The species entered for series [7] is Danio rerio. The series is described as follows: Toxicity in AB zebrafish embryo assessed as reduction in embryonic spontaneous movement frequency per minute measured at 24 hrs post fertilization by stereoscopic dissecting light microscopic analysis. Format: organism-based. The conditions noted are these: in vivo. The method in brief:
as §1

The nature of series [8]: Drug degradation in phosphate buffer assessed as H2S release by measuring test compound half life at 40 uM measured every 5 mins in presence of L-cysteine by UV-Vis spectrometry. Format: physicochemical. The method in brief: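 Sulfide release at 37.5 °C: donor (40 mM THF stock) added to pH 7.4 phosphate buffer with 1.0 mM L-cysteine; aliquots taken every 5 min into zinc acetate/N,N-dimethyl-1,4-phenylenediamine/FeCl3 in HCl, A670 read 15 min later; H2S quantified against Na2S standard curve (5–150 μM); release curve plotted vs time; four independent experiments.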

Series [9] is filed under the species Danio rerio. The series is described as follows: Toxicity in AB zebrafish embryo assessed as reduction in embryonic spontaneous movement frequencies per minute up to 1 uM measured at 24 hrs post fertilization by stereoscopic dissecting light microscopic analysis. Format: organism-based. The conditions noted are these: in vivo. The method in brief:
as §1

The species entered for series [10] is Danio rerio. Kind of series: Toxicity in AB zebrafish embryo assessed as embryonic spontaneous movement frequencies per minute at 5 uM measured at 24 hrs post fertilization by stereoscopic dissecting light microscopic analysis (reference value: 15.9 /min). Particulars: in vivo. Format: organism-based. The method, boiled down: as §1
For series [11], the species on record is Danio rerio. Kind of series: Toxicity in AB zebrafish embryo assessed as embryonic spontaneous movement frequencies per minute at 10 uM measured at 24 hrs post fertilization by stereoscopic dissecting light microscopic analysis (reference value: 15.9 /min). Format: organism-based. Particulars: in vivo. The method, boiled down: as §1
The target of series [12] is T1, Nitric oxide synthase, inducible (Mus musculus) (UniProt P29477).
T1 sequence (whole entry): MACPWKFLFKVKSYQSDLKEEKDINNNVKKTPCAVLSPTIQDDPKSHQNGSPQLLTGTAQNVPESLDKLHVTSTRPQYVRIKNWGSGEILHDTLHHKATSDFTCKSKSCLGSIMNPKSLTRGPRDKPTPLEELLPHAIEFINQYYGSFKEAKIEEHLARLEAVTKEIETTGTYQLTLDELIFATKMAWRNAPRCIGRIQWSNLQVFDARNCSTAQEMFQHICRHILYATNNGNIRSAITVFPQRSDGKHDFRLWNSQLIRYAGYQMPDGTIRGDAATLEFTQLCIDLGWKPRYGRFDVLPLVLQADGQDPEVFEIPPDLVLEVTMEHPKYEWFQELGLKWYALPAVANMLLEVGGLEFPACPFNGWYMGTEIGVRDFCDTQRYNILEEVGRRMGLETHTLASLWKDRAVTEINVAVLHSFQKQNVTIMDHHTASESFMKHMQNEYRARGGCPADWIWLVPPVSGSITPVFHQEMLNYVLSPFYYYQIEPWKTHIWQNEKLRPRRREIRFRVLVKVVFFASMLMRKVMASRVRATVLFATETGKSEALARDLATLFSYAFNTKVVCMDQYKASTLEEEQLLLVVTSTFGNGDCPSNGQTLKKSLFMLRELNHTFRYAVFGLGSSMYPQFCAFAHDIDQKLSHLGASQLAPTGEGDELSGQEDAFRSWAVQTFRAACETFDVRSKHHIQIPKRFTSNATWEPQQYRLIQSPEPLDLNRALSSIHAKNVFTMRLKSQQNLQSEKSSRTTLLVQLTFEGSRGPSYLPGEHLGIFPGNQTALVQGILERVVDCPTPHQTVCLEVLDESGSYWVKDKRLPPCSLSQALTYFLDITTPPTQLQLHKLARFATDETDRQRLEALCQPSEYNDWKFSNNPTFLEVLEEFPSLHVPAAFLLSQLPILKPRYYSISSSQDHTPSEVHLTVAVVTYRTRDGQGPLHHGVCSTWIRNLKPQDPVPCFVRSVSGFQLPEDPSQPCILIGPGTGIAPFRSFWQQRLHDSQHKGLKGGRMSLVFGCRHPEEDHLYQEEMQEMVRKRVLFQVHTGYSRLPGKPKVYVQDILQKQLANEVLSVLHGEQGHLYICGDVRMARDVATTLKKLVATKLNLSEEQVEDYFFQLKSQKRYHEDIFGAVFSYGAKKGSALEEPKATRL
Kind of series: Inhibition of iNOS in mouse RAW264.7 cells assessed as reduction in LPS-induced NO production at 50 uM administered for 24 hrs post LPS induction by Griess method relative to control. Format: cell-based. The method in brief: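 RAW264.7 cells stimulated with LPS 1 μg/mL for 4 h, then compound (10, 50, 100 μM) for 24 h; culture medium reacted with Griess reagents I and II, absorbance 570 nm; nitrite from sodium nitrite standard curve (0–100 μM in medium); four independent experiments, mean ± SD.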

Series [13] has as its system RAW264.7. The series is described as follows: Antiinflammatory activity in mouse RAW264.7 cells assessed as increase in IL10 levels at 100 uM measured after 24 hrs in absence of LPS by ELISA relative to control. Format: functional. The method, boiled down: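 Macrophages exposed 24 h to 10, 50, 100 μM without LPS; lysates (RIPA, 12,000×g spin) normalised by BCA to 0.1 mg/mL protein; IL-10 measured by mouse-specific sandwich ELISA kit; four independent experiments, mean ± SD.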

The subject of series [14] is RAW264.7. The description is as §3. Particulars: raw264.7, 24 h, 100 µM. Format: cell-based. The method, boiled down: as §4

`CC(C)Cc1ccc(C(C)C(=O)Oc2ccc(C(N)=S)cc2)cc1` (stereo not given): the survival at 120 h, up to 10 µM in series [1] was determined as 60%. For the same compound, the Activity in the series filed under Danio rerio [2] is 11 min⁻¹; in the series listed under Danio rerio [3], “Dose-dependent effect”; in the series filed under Danio rerio [4], “Toxic”; in the series listed under Danio rerio [5] it was “Toxic”; in the series filed under Danio rerio [7], “Dose-dependent effect”. In addition, the viability at 24 h, up to 100 µM in series [6] lay within 70 to 110%.
For `CC(=O)Nc1ccc(OC(=O)CCCCC2CCSS2)cc1` (stereo not given), the half-life at 40 µM in [8] was found to be 14.1 min. The Activity result in the series listed under Danio rerio [9] is “Non-Toxic”; in the series listed under Danio rerio [10] it was 14.1 min⁻¹; in the series listed under Danio rerio [11], 13.5 min⁻¹; in the series on RAW264.7 [14], “Non-Toxic”; in the series filed under Danio rerio [7], “Dose-dependent effect”. The inhibition in series [12] amounted to 60%. Also, the “fold change (FC)” value in the series with RAW264.7 [13] was 3.

The values above are taken from ChEMBL document CHEMBL4190227, “Syntheses, toxicities and anti-inflammation of H2S-donors based on non-steroidal anti-inflammatory drugs” (Eur J Med Chem, 2017).
